# Experiments:
# Format in all cases: functional
# SF-295 = assay: Anticancer activity against human SF295 cells after 48 hrs by sulforhodamine B assay; conditions: SF-295, 48 h
# Method in brief: (§1)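 NCI 60-cell-line anticancer screen. Each compound is tested at a minimum of five concentrations in 10-fold dilutions with 48 h drug exposure. Cell viability/growth is estimated by sulforhodamine B protein staining. GI50 is the log10 molar concentration giving 50% growth inhibition, read from the dose-response curves and mean graphs of the NCI data screening report. TGI was taken from double screens.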
# 786-0 = assay: Anticancer activity against human 786-0 cells after 48 hrs by sulforhodamine B assay; conditions: 786-0, 48 h; method in brief: as §1
# OVCAR-4 = assay: Anticancer activity against human OVCAR4 cells after 48 hrs by sulforhodamine B assay; conditions: OVCAR-4, 48 h; method in brief: as §1
# HCT-15 = assay: Anticancer activity against human HCT15 cells after 48 hrs by sulforhodamine B assay; conditions: HCT-15, 48 h; method in brief: as §1
# MOLT-4 = assay: Anticancer activity against human MOLT4 cells after 48 hrs by sulforhodamine B assay; conditions: MOLT-4, 48 h; method in brief: as §1
# [1] = Anticancer activity against human Hs 578T cells after 48 hrs by sulforhodamine B assay; method in brief: as §1
# PC-3 = assay: Anticancer activity against human PC3 cells after 48 hrs by sulforhodamine B assay; conditions: PC-3, 48 h; method in brief: as §1
# NCI-H226 = assay: Anticancer activity against human NCI-H226 cells after 48 hrs by sulforhodamine B assay; conditions: NCI-H226, 48 h; method in brief: as §1
# COLO 205 = assay: Anticancer activity against human COLO205 cells after 48 hrs by sulforhodamine B assay; conditions: COLO 205, 48 h; method in brief: as §1
# BT-549 = assay: Anticancer activity against human BT549 cells after 48 hrs by sulforhodamine B assay; conditions: BT-549, 48 h; method in brief: as §1
# SNB-75 = assay: Anticancer activity against human SNB75 cells after 48 hrs by sulforhodamine B assay; conditions: SNB-75, 48 h
# Method in brief: (§2)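 Tested in the NCI 60-human-tumour-cell-line screen. Compounds were applied at a minimum of five concentrations in 10-fold dilutions with 48 h exposure. Cell growth was estimated by sulforhodamine B protein staining. GI50 (log10 of molar concentration giving 50% growth inhibition) and TGI were read from the data sheets, dose-response curves and mean graphs. Some cell lines were screened twice.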
# TK-10 = assay: Anticancer activity against human TK10 cells after 48 hrs by sulforhodamine B assay; conditions: TK-10, 48 h; method in brief: as §2
# SK-MEL-2 = assay: Anticancer activity against human SK-MEL-2 cells after 48 hrs by sulforhodamine B assay; conditions: SK-MEL-2, 48 h; method in brief: as §1
# [2] = Anticancer activity against human […] cells after 48 hrs by sulforhodamine B assay; method in brief: as §1
# UO-31 = assay: Anticancer activity against human UO31 cells after 48 hrs by sulforhodamine B assay; conditions: UO-31, 48 h; method in brief: as §2
# SK-OV-3 = assay: Anticancer activity against human SKOV3 cells after 48 hrs by sulforhodamine B assay; conditions: SK-OV-3, 48 h; method in brief: as §1
# HOP-92 = assay: Anticancer activity against human HOP92 cells after 48 hrs by sulforhodamine B assay; conditions: HOP-92, 48 h; method in brief: as §1
# U-251 = assay: Anticancer activity against human U251 cells after 48 hrs by sulforhodamine B assay; conditions: U-251, 48 h; method in brief: as §2
# IGROV-1 = assay: Anticancer activity against human IGROV1 cells after 48 hrs by sulforhodamine B assay; conditions: IGROV-1, 48 h; method in brief: as §1
# SK-MEL-28 = assay: Anticancer activity against human SK-MEL-28 cells after 48 hrs by sulforhodamine B assay; conditions: SK-MEL-28, 48 h; method in brief: as §1
# NCI-H522 = assay: Anticancer activity against human NCI-H522 cells after 48 hrs by sulforhodamine B assay; conditions: NCI-H522, 48 h; method in brief: as §1
# Malme-3M = assay: Anticancer activity against human MALME-3M cells after 48 hrs by sulforhodamine B assay; method in brief: as §1
# HCT-116 = assay: Anticancer activity against human HCT116 cells after 48 hrs by sulforhodamine B assay; conditions: HCT-116, 48 h; method in brief: as §1
# OVCAR-5 = assay: Anticancer activity against human OVCAR5 cells after 48 hrs by sulforhodamine B assay; conditions: OVCAR-5, 48 h; method in brief: as §1
# HOP-62 = assay: Anticancer activity against human HOP62 cells after 48 hrs by sulforhodamine B assay; conditions: HOP-62, 48 h; method in brief: as §1
# DU-145 = assay: Anticancer activity against human DU145 cells after 48 hrs by sulforhodamine B assay; conditions: DU-145, 48 h; method in brief: as §1
# M14 = assay: Anticancer activity against human M14 cells after 48 hrs by sulforhodamine B assay; conditions: M14, 48 h; method in brief: as §1
# CCRF-CEM = assay: Anticancer activity against human CCRF-CEM cells after 48 hrs by sulforhodamine B assay; method in brief: as §1
# SNB-19 = assay: Anticancer activity against human SNB19 cells after 48 hrs by sulforhodamine B assay; conditions: SNB-19, 48 h; method in brief: as §1
# ACHN = assay: Anticancer activity against human ACHN cells after 48 hrs by sulforhodamine B assay; method in brief: as §1
# HL-60 = assay: Anticancer activity against human HL-60(TB) cells after 48 hrs by sulforhodamine B assay; conditions: HL-60, 48 h
# Method in brief: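 NCI 60-cell-line anticancer screen. Drugs tested at a minimum of five concentrations at 10-fold dilutions with 48 h exposure. Cell growth estimated by sulforhodamine B protein assay. GI50 is log10 of the molar concentration giving 50% growth inhibition, read from the screening data sheet, dose-response curves and mean graphs.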
# SR = assay: Anticancer activity against human SR cells after 48 hrs by sulforhodamine B assay; method in brief: as §2
# NCI-H460 = assay: Anticancer activity against human NCI-H460 cells after 48 hrs by sulforhodamine B assay; conditions: NCI-H460, 48 h; method in brief: as §1
# SK-MEL-5 = assay: Anticancer activity against human SK-MEL-5 cells after 48 hrs by sulforhodamine B assay; conditions: SK-MEL-5, 48 h; method in brief: as §1
# HCC 2998 = assay: Anticancer activity against human HCC2998 cells after 48 hrs by sulforhodamine B assay; conditions: HCC 2998, 48 h; method in brief: as §1
# K562 = assay: Anticancer activity against human K562 cells after 48 hrs by sulforhodamine B assay; conditions: K562, 48 h; method in brief: as §1
# NCI-H23 = assay: Anticancer activity against human NCI-H23 cells after 48 hrs by sulforhodamine B assay; conditions: NCI-H23, 48 h; method in brief: as §1
# MDA-MB-231 = assay: Anticancer activity against human MDA-MB-231 cells after 48 hrs by sulforhodamine B assay; conditions: MDA-MB-231, 48 h; method in brief: as §1
# NCI/ADR-RES = assay: Anticancer activity against human NCI/ADR-RES cells after 48 hrs by sulforhodamine B assay; method in brief: as §1
# A549 = assay: Anticancer activity against human A549 cells after 48 hrs by sulforhodamine B assay; conditions: A549, 48 h; method in brief: as §1
# CAKI-1 = assay: Anticancer activity against human Caki1 cells after 48 hrs by sulforhodamine B assay; conditions: CAKI-1, 48 h; method in brief: as §1
# MDA-N = assay: Anticancer activity against human MDA-N cells after 48 hrs by sulforhodamine B assay; method in brief: as §1
# UACC-62 = assay: Anticancer activity against human UACC62 cells after 48 hrs by sulforhodamine B assay; conditions: UACC-62, 48 h; method in brief: as §2
# OVCAR-3 = assay: Anticancer activity against human OVCAR-3 cells after 48 hrs by sulforhodamine B assay; conditions: OVCAR-3, 48 h; method in brief: as §1
# HT-29 = assay: Anticancer activity against human HT-29 cells after 48 hrs by sulforhodamine B assay; conditions: HT-29, 48 h; method in brief: as §1
# NCI-H322M = assay: Anticancer activity against human NCI-H322M cells after 48 hrs by sulforhodamine B assay; method in brief: as §1
# SW-620 = assay: Anticancer activity against human SW620 cells after 48 hrs by sulforhodamine B assay; conditions: SW-620, 48 h; method in brief: as §2
# SN12C = assay: Anticancer activity against human SN12C cells after 48 hrs by sulforhodamine B assay; method in brief: as §1
# UACC-257 = assay: Anticancer activity against human UACC257 cells after 48 hrs by sulforhodamine B assay; conditions: UACC-257, 48 h; method in brief: as §2
# EKVX = assay: Anticancer activity against human EKVX cells after 48 hrs by sulforhodamine B assay; method in brief: as §1
# OVCAR-8 = assay: Anticancer activity against human OVCAR8 cells after 48 hrs by sulforhodamine B assay; conditions: OVCAR-8, 48 h; method in brief: as §1
# KM12 = assay: Anticancer activity against human KM12 cells after 48 hrs by sulforhodamine B assay; conditions: KM12, 48 h; method in brief: as §1
# A498 = assay: Anticancer activity against human A498 cells after 48 hrs by sulforhodamine B assay; conditions: A498, 48 h; method in brief: as §1
# T47D = assay: Anticancer activity against human T47D cells after 48 hrs by sulforhodamine B assay; method in brief: as §2
# SF-268 = assay: Anticancer activity against human SF268 cells after 48 hrs by sulforhodamine B assay; conditions: SF-268, 48 h; method in brief: as §1
# RXF 393 = assay: Anticancer activity against human RXF393 cells after 48 hrs by sulforhodamine B assay; conditions: RXF 393, 48 h; method in brief: as §1
# MCF7 = assay: Anticancer activity against human MCF7 cells after 48 hrs by sulforhodamine B assay; conditions: MCF7, 48 h; method in brief: as §1
# MDA-MB-435 = assay: Anticancer activity against human MDA-MB-435 cells after 48 hrs by sulforhodamine B assay; conditions: MDA-MB-435, 48 h; method in brief: as §1
# LOX IMVI = assay: Anticancer activity against human LOXIMVI cells after 48 hrs by sulforhodamine B assay; method in brief: as §1
# SF-539 = assay: Anticancer activity against human SF539 cells after 48 hrs by sulforhodamine B assay; conditions: SF-539, 48 h; method in brief: as §1
smiles,measurement,setting,value
C#C[C@@]1(O)[C@@H](CO)O[C@@H](n2ccc(N)nc2=O)[C@@H]1O [TAS-106],GI50,SF-295,< 10 nM
same,GI50,786-0,< 10 nM
same,GI50,OVCAR-4,158 nM
same,GI50,HCT-15,< 10 nM
same,GI50,MOLT-4,< 10 nM
same,GI50,[1],12.6 nM
same,GI50,PC-3,31.6 nM
same,GI50,NCI-H226,15.8 nM
same,GI50,COLO 205,< 10 nM
same,GI50,BT-549,39.8 nM
same,GI50,SNB-75,15.8 nM
same,GI50,TK-10,15.8 nM
same,GI50,SK-MEL-2,12.6 nM
same,GI50,[2],< 10 nM
same,GI50,UO-31,< 10 nM
same,GI50,SK-OV-3,79.4 nM
same,GI50,HOP-92,63.1 nM
same,GI50,U-251,19.9 nM
same,GI50,IGROV-1,12.6 nM
same,GI50,SK-MEL-28,50.1 nM
same,GI50,NCI-H522,< 10 nM
same,GI50,Malme-3M,15.8 nM
same,GI50,HCT-116,< 10 nM
same,GI50,OVCAR-5,50.1 nM
same,GI50,HOP-62,< 10 nM
same,GI50,DU-145,< 10 nM
same,GI50,M14,39.8 nM
same,GI50,CCRF-CEM,< 10 nM
same,GI50,SNB-19,63.1 nM
same,GI50,ACHN,< 10 nM
same,GI50,HL-60,< 10 nM
same,GI50,SR,< 10 nM
same,GI50,NCI-H460,< 10 nM
same,GI50,SK-MEL-5,10 nM
same,GI50,HCC 2998,< 10 nM
same,GI50,K562,< 10 nM
same,GI50,NCI-H23,31.6 nM
same,GI50,MDA-MB-231,39.8 nM
same,GI50,NCI/ADR-RES,< 10 nM
same,GI50,A549,< 10 nM
same,GI50,CAKI-1,< 10 nM
same,GI50,MDA-N,12.6 nM
same,GI50,UACC-62,31.6 nM
same,GI50,OVCAR-3,79.4 nM
same,GI50,HT-29,< 10 nM
same,GI50,NCI-H322M,19.9 nM
same,GI50,SW-620,< 10 nM
same,GI50,SN12C,< 10 nM
same,GI50,UACC-257,79.4 nM
same,GI50,EKVX,63.1 nM
same,GI50,OVCAR-8,< 10 nM
same,GI50,KM12,< 10 nM
same,GI50,A498,< 10 nM
same,GI50,T47D,< 10 nM
same,GI50,SF-268,15.8 nM
same,GI50,RXF 393,25.1 nM
same,GI50,MCF7,< 10 nM
same,GI50,MDA-MB-435,< 10 nM
same,GI50,LOX IMVI,< 10 nM
same,GI50,SF-539,39.8 nM

# — ChEMBL document CHEMBL1152599, “Synthesis and in vitro activities of new anticancer duplex drugs linking 2'-deoxy-5-fluorouridine (5-FdU) with 3'-C-ethynylcytidine (ECyd) via a phosphodiester bonding” (2009)
